# Not all results are given here.
# Apaf1 activ – activators of human Apaf-1 apoptosome. O14727. Apaf-1 apoptosome caspase-3 activation, DEVD-Rh110 fluorescence; active compounds read low. activity change, negative = activation, % at 20 µM. 330,000 compounds, 0.31% hits. AID 489031;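 active = activity change at or below -40% at 20 µM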
#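 Material: biochemical Apaf-1 apoptosome reconstitution; Medium: 20 mM HEPES buffer, pH 7.5, containing CHAPS and BSA; Reagent: dATP, cytochrome c, and (Z-DEVD)2-Rh110 caspase-3 substrate; Times: 30 min preincubation, 50 min reaction, room temperature; Signal: Rh110 fluorescence, excitation 480 nm, emission 540 nm; Measure: Caspase-3 activity via Apaf-1.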
# Rh110 act interf – interferes with Rh110 fluorescence, flagging false Apaf-1 activators. shares compounds with Apaf1 activ. Rh110 fluorescence interference, quenched caspase reaction, Ex480/Em540. fluorescence interference (activity change), % at 20 µM, hits read low. 980 tested, under 10 active;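 active = mean activity change at or below -40% when tested at 20 µM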
# Apaf-1 act conf – Apaf-1 (human) activation, single-dose confirmed; shares compounds with Apaf1 activ; reconstituted apoptosome caspase-3 activity, DEVD-Rh110 fluorescence; active compounds read low; activity change, negative = activation, % at 20 µM; 980 compounds, 5% hits; AID 504617;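 active = mean activity change at or below -40%, meaning activation of 40% or more, at 20 µM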
# * marks the source's active call; other numbers are inactive results; nt = no result shown.
SMILES,Apaf1 activ,Rh110 act interf,Apaf-1 act conf
CCN1CCN(c2ccc(NC(=O)c3cc4ccccc4cc3OC)cc2C)CC1,51,nt,nt
O=[N+]([O-])c1cncc([N+](=O)[O-])c1Nc1cccc(O)c1,-64*,12,18
N#Cc1c(N)sc(=S)c2c1CCN(Cc1ccccc1)C2,96,nt,nt
CCC(C)Sc1cccc(-c2nc3cc(C)ccn3c2NC2CCCCC2)c1 (configuration not stated),41,nt,nt
CCN(CC)C(=O)CSC(=Nc1ccccc1F)NC#N,-52*,18,11
O=C1C2=C(c3ccccc31)[N+](=O)[C@@H]1CCCC[C@@H]1N2[O-],75,nt,nt
O=C1c2ccccc2-c2onc3c(N4CCN(CCO)CC4)cc(N4CCN(C(=O)c5ccco5)CC4)c1c23,52,nt,nt
c1csc(-c2nc3c4ccccc4c4ccccc4c3[nH]2)c1,44,nt,nt
CCN(Cc1ccccc1)S(=O)(=O)c1ccc(C(=O)N(CCCN(C)C)c2nc3cc(C)cc(C)c3s2)cc1,42,nt,nt
O=[N+]([O-])c1ccc(O)c(C=Nc2cccc3ncccc23)c1,91,nt,nt
Cc1cc(C)nc(/N=c2/ssnc2Cl)c1,71,nt,nt
Cc1c(C(=O)c2ccc(F)cc2F)c2ccccn2c1CCC#N,63,nt,nt
Cc1cc2nc(SCC(=O)Nc3nonc3C)c3c(c2cc1C)CCCC3,-48*,5,16
CCOC(=O)C1=C(CN2CCN(c3ccc(F)cc3)CC2)NC(=O)NC1c1cccs1 (configuration not stated),41,nt,nt
Cn1ccc2cc3c(cc21)CCN3C(=O)Nc1cccnc1,66,nt,nt
CC(=O)OC1=C(O)C(=O)c2ccccc2C1=O,59,nt,nt
O=C(COc1ccc2c3c(c(=O)oc2c1)CCC3)N1CCN(c2ccc(F)cc2)CC1,42,nt,nt
Cc1nn(CC(=O)N2CCc3ccccc32)c(C)c1S(=O)(=O)NC(C)(C)C,-57*,17,10
CC(C)(C)NC(=O)NC(=O)COC(=O)c1nc(-c2ccccc2)n(-c2cccc(C(F)(F)F)c2)n1,-47*,17,13
CC(=O)c1ccc(NC(=O)CC2Nc3cccc4cccc(c34)NC2=O)cc1 (configuration not stated),89,nt,nt
O=[N+]([O-])c1cccc(C=Nc2cccc3ccccc23)c1O,93,nt,nt
COC(=O)/C(=C/Nc1ccc(O)cc1)[N+](=O)[O-],91,nt,nt
O=C1Cc2cc(S(=O)(=O)N3CCNCC3)ccc2N1,40,nt,nt
COc1ccccc1Nc1cc2cc(Br)ccc2c(=O)[nH]1,97,nt,nt
COc1ccc2c(c1)OC/C(=C/c1cccs1)C2=O,-94*,5,12
SMILES,Apaf1 activ,Rh110 act interf,Apaf-1 act conf
CC(C)C(=O)Nc1ccc2nn(-c3ccc(F)cc3)nc2c1,-95*,17,15
O=C(NCc1nnc(SCC(=O)N2CCCCCC2)o1)c1ccccc1F,-251*,8,13
COc1ccc(NC(=O)NNc2cc(N3CCOCC3)nc(N3CCOCC3)n2)cc1,52,nt,nt
CN(c1ccccc1)S(=O)(=O)c1cccc(C(=O)NCc2ccccc2CN2CCCC2)c1,52,nt,nt
COc1ccccc1-n1c(N)c(C(=O)NCC2CCCO2)c2nc3ccccc3nc21 (configuration not stated),69,nt,nt
COC(=O)CCCC1=CC2=C(c3ccccc3)C(=O)C(C)(OC(=O)C3CCCC3)C(=O)C2=CN1CC(C)C (configuration not stated),41,nt,nt
O=C(NNC(=O)C1CC1)c1ccccc1[N+](=O)[O-],-60*,0,9
Cc1cccc(C)c1OCC(=O)N(Cc1ccco1)C1CCS(=O)(=O)C1 (configuration not stated),-378*,5,0
CCc1nn(CCCC(=O)NCc2ccccc2Br)c(=O)c2cc3occc3n12,46,nt,nt
N=c1n(Cc2ccccc2)c2ccccc2n1CC(O)COc1ccc(Cl)cc1Cl (configuration not stated),52,nt,nt
Oc1ccc(Br)cc1-c1nc2cnccn2c1NC1CCCC1,-566*,6,12
COc1cc2[nH]c(C(=O)NN)c(N)c2cc1OC,48,nt,nt
CCN(c1ccccc1)S(=O)(=O)c1ccc(Cl)c(NC(=O)COC(=O)c2cc(O)c3ccccc3c2O)c1,48,nt,nt
CCN1CCN(S(=O)(=O)c2ccc(Cl)c(C(=O)N(C)Cc3cccs3)c2)CC1,58,nt,nt
CC(C)(C)c1ccc(C(O)CCCN2CCC(C(O)(c3ccccc3)c3ccccc3)CC2)cc1 (configuration not stated),53,nt,nt
CCCC(=O)N1c2ccccc2[C@@H](N(C(C)=O)c2ccccc2)C[C@H]1C,-55*,0,12
CN(CCO)c1nc(N)c2c(N)nc3c(c2c1C#N)CC(=O)N3C1CCCC1,98,nt,nt
COc1ccc(CN(CCN(C)C)c2ccccn2)cc1,3,nt,nt
O=C(NNc1cc(N2CCOCC2)nc(N2CCOCC2)n1)c1ccc([N+](=O)[O-])cc1,97,nt,nt
COc1ccc(C(CNC(=O)c2cccc(S(=O)(=O)N(C)c3ccccc3)c2)N2CCCC2)cc1 (configuration not stated),43,nt,nt
Cc1cc(O)c(C(C)C)cc1N=Cc1cc([N+](=O)[O-])ccc1O,44,nt,nt
CCCCCCCCCCCCCCCC[n+]1ccc(C(N)=O)cc1,73,nt,nt
CCCCN(C)C1=CC2=CC(=C(C#N)C#N)CCC2CC1 (configuration not stated),-76*,-659*,-40
O=C(NC1(O)C(=O)c2ccccc2C1=O)c1c(Cl)cccc1Cl,96,nt,nt
COc1ccc(Nc2ccc(OC)cc2)cc1,80,nt,nt
SMILES,Apaf1 activ,Rh110 act interf,Apaf-1 act conf
CCOc1ccc(/C=C2\SC(=S)N(CCCC(=O)NCCCN3CCOCC3)C2=O)cc1,42,nt,nt
Fc1ccc(/C=N/Nc2nc3ccccc3[nH]2)cc1F,-64*,-4,13
COc1ccc(/C=C2/C(=O)N(c3c(F)c(F)c(F)c(F)c3F)N=C2C)cc1,54,nt,nt
Cc1ccc(C=Nc2ccccc2C(=O)Nc2ccccc2)cc1,-464*,5,8
COc1ccc(N2CCN(Cc3nc4ccccc4n3C)CC2)cc1,-108*,0,-1
C=CCN1C=C2C(=O)C(C)(OC(=O)CCC(=O)OC)C(=O)C=C2C=C1C1CC1 (configuration not stated),43,nt,nt
Cc1oc2c(c1C(=O)O)C(=O)c1ccccc1C2=O,79,nt,nt
CCCN(CC(=O)Nc1ccccc1C)C(=O)C1CC(=O)N(c2ccccc2C(C)CC)C1 (configuration not stated),48,nt,nt
Cc1ccc(NC(=O)CN(C)C(=O)c2ccc3[nH]c4c(c3c2)CC(C)CC4)cc1 (configuration not stated),59,nt,nt
C#CCOCCOCCOCCNc1nc(N2CCN(C(=O)[C@H]([C@@H](C)CC)n3cc([C@@H](N)Cc4ccc(O)cc4)nn3)CC2)nc(N2CCN(C(=O)[C@H](Cc3cc4ccccc4[nH]3)n3cc([C@@H](N)CC(C)C)nn3)CC2)n1,63,nt,nt
Oc1c(Br)cc(Br)cc1C=Nc1cccc2ncccc12,97,nt,nt
CC1(C(=O)NCc2ccccn2)C=CCN1C(=O)c1ccccc1 (configuration not stated),-273*,6,-4
O=C1CC(N2CCOCC2)=NN1c1ccc([N+](=O)[O-])cc1,94,nt,nt
